# Test results published in ChEMBL document CHEMBL1127636, “The development of cyclic sulfolanes as novel and high-affinity P2 ligands for HIV-1 protease inhibitors” (J Med Chem, 1994).
# Columns and labels:
# [1] = biological target: Human immunodeficiency virus type 1 protease (Human immunodeficiency virus 1, UniProt Q72874); experiment: Inhibitory activity against HIV-1 protease
# [2] = tested on: Human immunodeficiency virus 1; experiment: Inhibition of HIV-1 in MT-4 human T-lymphoid cells infected with IIIb isolate; assay type: functional; settings: Human immunodeficiency virus 1, T-lymphoid; read-out: CIC95
# In short: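 Unless otherwise indicated, each value is from a single determination (n = 1).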
SMILES,IC50 [1],IC95 [2]
CCCC[C@@H]1[C@H](OC(=O)N[C@@H](Cc2ccccc2)[C@H](O)CN2C[C@H]3CCCC[C@H]3C[C@H]2C(=O)NC(C)(C)C)CCS1(=O)=O,45.8 nM,800 nM
C[C@H]1OCC[C@H]1OC(=O)N[C@@H](Cc1ccccc1)[C@H](O)CN1C[C@H]2CCCC[C@H]2C[C@H]1C(=O)NC(C)(C)C,,1600 nM
C[C@H]1CS(=O)(=O)C[C@H]1OC(=O)N[C@@H](Cc1ccccc1)[C@H](O)CN1C[C@H]2CCCC[C@H]2C[C@H]1C(=O)NC(C)(C)C,70 nM,800 nM
CCC[C@H]1[C@@H](OC(=O)N[C@@H](Cc2ccccc2)[C@H](O)CN2C[C@H]3CCCC[C@H]3C[C@H]2C(=O)NC(C)(C)C)CCS1(=O)=O,6.2 nM,400 nM
CC(C)[C@@H]1[C@H](OC(=O)N[C@@H](Cc2ccccc2)[C@H](O)CN2C[C@H]3CCCC[C@H]3C[C@H]2C(=O)NC(C)(C)C)CCS1(=O)=O,3.5 nM,50 nM
CC(C)(C)NC(=O)[C@@H]1C[C@@H]2CCCC[C@@H]2CN1C[C@@H](O)[C@H](Cc1ccccc1)NC(=O)O[C@@H]1CCS(=O)(=O)C1,,> 800 nM
C[C@@H]1OCC[C@@H]1OC(=O)N[C@@H](Cc1ccccc1)[C@H](O)CN1C[C@H]2CCCC[C@H]2C[C@H]1C(=O)NC(C)(C)C,,400 nM
C[C@@H]1C[C@H](OC(=O)N[C@@H](Cc2ccccc2)[C@H](O)CN2C[C@H]3CCCC[C@H]3C[C@H]2C(=O)NC(C)(C)C)CS1(=O)=O,82 nM,> 400 nM
CC(C)(C)NC(=O)[C@@H]1C[C@@H]2CCCC[C@@H]2CN1C[C@@H](O)[C@H](Cc1ccccc1)NC(=O)O[C@H]1CCSC1,132 nM,
CC(C)[C@@H]1[C@H](OC(=O)N[C@@H](Cc2ccccc2)[C@H](O)CN2C[C@H]3CCC[C@H]3C[C@H]2C(=O)NC(C)(C)C)CCS1(=O)=O,3 nM,100 nM
C[C@H]1C[C@@H](OC(=O)N[C@@H](Cc2ccccc2)[C@H](O)CN2C[C@H]3CCCC[C@H]3C[C@H]2C(=O)NC(C)(C)C)CS1(=O)=O,1600 nM,
CC[C@@H]1[C@H](OC(=O)N[C@@H](Cc2ccccc2)[C@H](O)CN2C[C@H]3CCCC[C@H]3C[C@H]2C(=O)NC(C)(C)C)CCS1(=O)=O,,800 nM
CC(C)(C)NC(=O)[C@@H]1C[C@@H]2CCCC[C@@H]2CN1C[C@@H](O)[C@H](Cc1ccccc1)NC(=O)OC1CS(=O)(=O)C1,104 nM,
C[C@H]1[C@@H](OC(=O)N[C@@H](Cc2ccccc2)[C@H](O)CN2C[C@H]3CCCC[C@H]3C[C@H]2C(=O)NC(C)(C)C)CCS1(=O)=O,,200 nM
CC(C)(C)NC(=O)[C@@H]1C[C@@H]2CCCC[C@@H]2CN1C[C@@H](O)[C@H](Cc1ccccc1)NC(=O)O[C@@H]1CCS(=O)(=O)[C@@H]1C1CCCC1,22.6 nM,1500 nM
CCCC[C@H]1[C@@H](OC(=O)N[C@@H](Cc2ccccc2)[C@H](O)CN2C[C@H]3CCCC[C@H]3C[C@H]2C(=O)NC(C)(C)C)CCS1(=O)=O,14.9 nM,400 nM
CC(C)(C)NC(=O)[C@@H]1C[C@@H]2CCCC[C@@H]2CN1C[C@@H](O)[C@H](Cc1ccccc1)NC(=O)O[C@@H]1CCCS(=O)(=O)C1,2070 nM,
C[C@H]1[C@@H](OC(=O)N[C@@H](Cc2ccccc2)[C@H](O)CN2C[C@H]3CCC[C@H]3C[C@H]2C(=O)NC(C)(C)C)CCS1(=O)=O,12.6 nM,100 nM
CC(C)(C)NC(=O)[C@@H]1C[C@@H]2CCCC[C@@H]2CN1C[C@@H](O)[C@H](Cc1ccccc1)NC(=O)O[C@@H]1CCSC1,220 nM,
CC(C)(C)NC(=O)[C@@H]1C[C@@H]2CCCC[C@@H]2CN1C[C@@H](O)[C@H](Cc1ccccc1)NC(=O)O[C@H]1CCS(=O)(=O)C1,76 nM,364 nM
CCC[C@@H]1[C@H](OC(=O)N[C@@H](Cc2ccccc2)[C@H](O)CN2C[C@H]3CCCC[C@H]3C[C@H]2C(=O)NC(C)(C)C)CCS1(=O)=O,20.1 nM,800 nM
C[C@@H]1[C@H](OC(=O)N[C@@H](Cc2ccccc2)[C@H](O)CN2C[C@H]3CCCC[C@H]3C[C@H]2C(=O)NC(C)(C)C)CCS1(=O)=O,,200 nM
CC(C)(C)NC(=O)[C@@H]1C[C@@H]2CCCC[C@@H]2CN1C[C@@H](O)[C@H](Cc1ccccc1)NC(=O)O[C@H]1CCS(=O)(=O)[C@H]1C1CCCC1,6.2 nM,400 nM
CC(C)(C)NC(=O)[C@@H]1C[C@@H]2CCCC[C@@H]2CN1C[C@@H](O)[C@H](Cc1ccccc1)NC(=O)O[C@H]1CCOC1,,800 nM
CC(C)[C@H]1[C@@H](OC(=O)N[C@@H](Cc2ccccc2)[C@H](O)CN2C[C@H]3CCCC[C@H]3C[C@H]2C(=O)NC(C)(C)C)CCS1(=O)=O,,200 nM
CC(C)(C)NC(=O)[C@@H]1C[C@@H]2CCC[C@@H]2CN1C[C@@H](O)[C@H](Cc1ccccc1)NC(=O)O[C@H]1CCS(=O)(=O)C1,11.3 nM,> 200 nM
C[C@@H]1CS(=O)(=O)C[C@@H]1OC(=O)N[C@@H](Cc1ccccc1)[C@H](O)CN1C[C@H]2CCCC[C@H]2C[C@H]1C(=O)NC(C)(C)C,216 nM,800 nM
CC(C)(C)NC(=O)[C@@H]1C[C@@H]2CCC[C@@H]2CN1C[C@@H](O)[C@H](Cc1ccccc1)NC(=O)O[C@H]1CCOC1,61 nM,400 nM
CC[C@H]1[C@@H](OC(=O)N[C@@H](Cc2ccccc2)[C@H](O)CN2C[C@H]3CCCC[C@H]3C[C@H]2C(=O)NC(C)(C)C)CCS1(=O)=O,,400 nM
CC(C)(C)NC(=O)[C@@H]1C[C@@H]2CCCC[C@@H]2CN1C[C@@H](O)[C@H](Cc1ccccc1)NC(=O)O[C@H]1CCCS(=O)(=O)C1,1750 nM,
